Where “and” joins values, the source holds several entries; their conditions need not be identical. Equal values may be shown once.
Tested on: HEK-293T
Experiment: Multiplex assay against HEK293T
Type: toxicity, cell-based
Settings: human
Method in brief: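 Four dyes were applied at seeding to live cells: Hoechst33342, BioTracker Green Microtubule Cytoskeleton Dye, MitoTracker Red and Annexin V Alexa Fluor 680. Imaging after compound addition used a CQ1 microscope at 37°C and 5% CO2. CellPathfinder machine-learning gating then sorted cells into Hoechst high-intensity objects or normal cells, normal cells into healthy, pyknosed or fragmented nuclei, and pyknosed cells into mitotic or apoptotic, with tubulin, mitochondrial-mass and membrane-permeability phenotypes given as per cents of healthy-nucleus cells.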

[1] = 12 h, 1 µM, compound concentration 1 uM
[2] = 12 h, 10 µM, compound concentration 10 uM
[3] = 24 h, 1 µM, compound concentration 1 uM
[4] = 24 h, 10 µM, compound concentration 10 uM
[5] = 48 h, 1 µM, compound concentration 1 uM
[6] = 48 h, 10 µM, compound concentration 10 uM

## Cc1nn(C)c2nc(NNC(=O)Nc3cc(Cl)nc(Cl)c3)cc(C(C)C)c12
[1]
  Population Apoptotic (%): 27% and 40%
  Population Fragmented Nuclei (%): 5%
  Population Healthy Nuclei (%): 77% and 81%
  Population Hoechst High Intensity Objects (%): 5% and 2%
  Population Membrane Permeable-Phenotype (%): 0%
  Population Mitochondria Different-Phenotype (%): 37% and 59%
  Population Mitotic Cells (%): 72% and 60%
  Population Normal (%): 94% and 97%
  Population Pyknosed Nuclei (%): 16% and 13%
  Population Tubulin-Different-Phenotype (%): 26% and 25%
  Total Cell Count: 467 and 383
[2]
  Population Apoptotic (%): 55% and 46%
  Population Fragmented Nuclei (%): 5% and 4%
  Population Healthy Nuclei (%): 61% and 74%
  Population Hoechst High Intensity Objects (%): 12% and 3%
  Population Membrane Permeable-Phenotype (%): 1%
  Population Mitochondria Different-Phenotype (%): 79% and 84%
  Population Mitotic Cells (%): 44% and 53%
  Population Normal (%): 88% and 96%
  Population Pyknosed Nuclei (%): 32% and 21%
  Population Tubulin-Different-Phenotype (%): 80% and 75%
  Total Cell Count: 300 and 396
[3]
  Population Apoptotic (%): 31%
  Population Fragmented Nuclei (%): 9% and 6%
  Population Healthy Nuclei (%): 78% and 82%
  Population Hoechst High Intensity Objects (%): 3% and 1%
  Population Membrane Permeable-Phenotype (%): 0%
  Population Mitochondria Different-Phenotype (%): 27% and 37%
  Population Mitotic Cells (%): 68%
  Population Normal (%): 96% and 98%
  Population Pyknosed Nuclei (%): 11%
  Population Tubulin-Different-Phenotype (%): 20% and 19%
  Total Cell Count: 608 and 512
[4]
  Population Apoptotic (%): 59% and 55%
  Population Fragmented Nuclei (%): 10% and 5%
  Population Healthy Nuclei (%): 66% and 78%
  Population Hoechst High Intensity Objects (%): 5%
  Population Membrane Permeable-Phenotype (%): 0%
  Population Mitochondria Different-Phenotype (%): 78% and 80%
  Population Mitotic Cells (%): 40% and 44%
  Population Normal (%): 94% and 95%
  Population Pyknosed Nuclei (%): 22% and 16%
  Population Tubulin-Different-Phenotype (%): 74% and 69%
  Total Cell Count: 321 and 440
[5]
  Population Apoptotic (%): 27% and 18%
  Population Fragmented Nuclei (%): 12% and 13%
  Population Healthy Nuclei (%): 78% and 81%
  Population Hoechst High Intensity Objects (%): 3% and 2%
  Population Membrane Permeable-Phenotype (%): 1%
  Population Mitochondria Different-Phenotype (%): 17% and 25%
  Population Mitotic Cells (%): 72% and 81%
  Population Normal (%): 96% and 97%
  Population Pyknosed Nuclei (%): 9% and 5%
  Population Tubulin-Different-Phenotype (%): 16% and 19%
  Total Cell Count: 912 and 748
[6]
  Population Apoptotic (%): 62% and 45%
  Population Fragmented Nuclei (%): 9%
  Population Healthy Nuclei (%): 72% and 79%
  Population Hoechst High Intensity Objects (%): 3% and 4%
  Population Membrane Permeable-Phenotype (%): 0%
  Population Mitochondria Different-Phenotype (%): 82% and 71%
  Population Mitotic Cells (%): 37% and 55%
  Population Normal (%): 96% and 95%
  Population Pyknosed Nuclei (%): 18% and 10%
  Population Tubulin-Different-Phenotype (%): 78% and 63%
  Total Cell Count: 387 and 593

## COc1cccc2c1c(NS(=O)(=O)c1ccc(Cl)s1)nn2Cc1cccc(CNC(=O)C(C)(C)O)c1
[1]
  Population Apoptotic (%): 31% and 34%
  Population Fragmented Nuclei (%): 6% and 7%
  Population Healthy Nuclei (%): 82% and 77%
  Population Hoechst High Intensity Objects (%): 6% and 10%
  Population Membrane Permeable-Phenotype (%): 0%
  Population Mitochondria Different-Phenotype (%): 39% and 52%
  Population Mitotic Cells (%): 68% and 65%
  Population Normal (%): 93% and 89%
  Population Pyknosed Nuclei (%): 10% and 15%
  Population Tubulin-Different-Phenotype (%): 26% and 23%
  Total Cell Count: 469 and 315
[2]
  Population Apoptotic (%): 42% and 35%
  Population Fragmented Nuclei (%): 6% and 5%
  Population Healthy Nuclei (%): 80% and 78%
  Population Hoechst High Intensity Objects (%): 7% and 11%
  Population Membrane Permeable-Phenotype (%): 0%
  Population Mitochondria Different-Phenotype (%): 51% and 69%
  Population Mitotic Cells (%): 57% and 65%
  Population Normal (%): 92% and 88%
  Population Pyknosed Nuclei (%): 12% and 16%
  Population Tubulin-Different-Phenotype (%): 38% and 33%
  Total Cell Count: 356 and 280
[3]
  Population Apoptotic (%): 26% and 44%
  Population Fragmented Nuclei (%): 7% and 6%
  Population Healthy Nuclei (%): 81% and 84%
  Population Hoechst High Intensity Objects (%): 2% and 7%
  Population Membrane Permeable-Phenotype (%): 0%
  Population Mitochondria Different-Phenotype (%): 22% and 37%
  Population Mitotic Cells (%): 73% and 55%
  Population Normal (%): 97% and 92%
  Population Pyknosed Nuclei (%): 11% and 8%
  Population Tubulin-Different-Phenotype (%): 17% and 15%
  Total Cell Count: 617 and 357
[4]
  Population Apoptotic (%): 40%
  Population Fragmented Nuclei (%): 10% and 9%
  Population Healthy Nuclei (%): 73% and 77%
  Population Hoechst High Intensity Objects (%): 5%
  Population Membrane Permeable-Phenotype (%): 0%
  Population Mitochondria Different-Phenotype (%): 34% and 46%
  Population Mitotic Cells (%): 60%
  Population Normal (%): 94%
  Population Pyknosed Nuclei (%): 16% and 12%
  Population Tubulin-Different-Phenotype (%): 23% and 22%
  Total Cell Count: 462 and 384
[5]
  Population Apoptotic (%): 16% and 28%
  Population Fragmented Nuclei (%): 10% and 11%
  Population Healthy Nuclei (%): 83%
  Population Hoechst High Intensity Objects (%): 2%
  Population Membrane Permeable-Phenotype (%): 0% and 2%
  Population Mitochondria Different-Phenotype (%): 18% and 21%
  Population Mitotic Cells (%): 83% and 71%
  Population Normal (%): 97%
  Population Pyknosed Nuclei (%): 6% and 4%
  Population Tubulin-Different-Phenotype (%): 11% and 10%
  Total Cell Count: 1062 and 591
[6]
  Population Apoptotic (%): 26% and 35%
  Population Fragmented Nuclei (%): 16% and 8%
  Population Healthy Nuclei (%): 72% and 83%
  Population Hoechst High Intensity Objects (%): 4%
  Population Membrane Permeable-Phenotype (%): 0%
  Population Mitochondria Different-Phenotype (%): 25% and 27%
  Population Mitotic Cells (%): 73% and 65%
  Population Normal (%): 95%
  Population Pyknosed Nuclei (%): 10% and 7%
  Population Tubulin-Different-Phenotype (%): 16% and 12%
  Total Cell Count: 646 and 550

## CCOc1c2c(c(OCC)c3ncccc13)CN(c1ccc(CS(=O)(=O)NC(=O)Cc3ccccc3OC)cc1C)C2=O
[1]
  Population Apoptotic (%): 33% and 35%
  Population Fragmented Nuclei (%): 3% and 5%
  Population Healthy Nuclei (%): 81% and 82%
  Population Hoechst High Intensity Objects (%): 6% and 5%
  Population Membrane Permeable-Phenotype (%): 0%
  Population Mitochondria Different-Phenotype (%): 43% and 54%
  Population Mitotic Cells (%): 66% and 64%
  Population Normal (%): 93% and 94%
  Population Pyknosed Nuclei (%): 14% and 12%
  Population Tubulin-Different-Phenotype (%): 31% and 16%
  Total Cell Count: 356 and 355
[2]
  Population Apoptotic (%): 45% and 53%
  Population Fragmented Nuclei (%): 9% and 7%
  Population Healthy Nuclei (%): 78% and 76%
  Population Hoechst High Intensity Objects (%): 4% and 9%
  Population Membrane Permeable-Phenotype (%): 0%
  Population Mitochondria Different-Phenotype (%): 49% and 72%
  Population Mitotic Cells (%): 54% and 46%
  Population Normal (%): 95% and 90%
  Population Pyknosed Nuclei (%): 12% and 16%
  Population Tubulin-Different-Phenotype (%): 34% and 29%
  Total Cell Count: 367 and 362
[3]
  Population Apoptotic (%): 35% and 27%
  Population Fragmented Nuclei (%): 11% and 5%
  Population Healthy Nuclei (%): 73% and 85%
  Population Hoechst High Intensity Objects (%): 5% and 3%
  Population Membrane Permeable-Phenotype (%): 0%
  Population Mitochondria Different-Phenotype (%): 28% and 27%
  Population Mitotic Cells (%): 64% and 72%
  Population Normal (%): 94% and 96%
  Population Pyknosed Nuclei (%): 14% and 8%
  Population Tubulin-Different-Phenotype (%): 20% and 10%
  Total Cell Count: 462 and 473
[4]
  Population Apoptotic (%): 18% and 32%
  Population Fragmented Nuclei (%): 10% and 8%
  Population Healthy Nuclei (%): 75% and 82%
  Population Hoechst High Intensity Objects (%): 4% and 8%
  Population Membrane Permeable-Phenotype (%): 0% and 1%
  Population Mitochondria Different-Phenotype (%): 36% and 49%
  Population Mitotic Cells (%): 81% and 67%
  Population Normal (%): 95% and 91%
  Population Pyknosed Nuclei (%): 14% and 9%
  Population Tubulin-Different-Phenotype (%): 28% and 17%
  Total Cell Count: 446 and 481
[5]
  Population Apoptotic (%): 29% and 33%
  Population Fragmented Nuclei (%): 13% and 11%
  Population Healthy Nuclei (%): 79% and 83%
  Population Hoechst High Intensity Objects (%): 3% and 1%
  Population Membrane Permeable-Phenotype (%): 0%
  Population Mitochondria Different-Phenotype (%): 20% and 14%
  Population Mitotic Cells (%): 70% and 66%
  Population Normal (%): 96% and 98%
  Population Pyknosed Nuclei (%): 6% and 5%
  Population Tubulin-Different-Phenotype (%): 13% and 7%
  Total Cell Count: 822 and 770
[6]
  Population Apoptotic (%): 41% and 33%
  Population Fragmented Nuclei (%): 13% and 12%
  Population Healthy Nuclei (%): 78% and 81%
  Population Hoechst High Intensity Objects (%): 4% and 3%
  Population Membrane Permeable-Phenotype (%): 1% and 0%
  Population Mitochondria Different-Phenotype (%): 32% and 22%
  Population Mitotic Cells (%): 58% and 66%
  Population Normal (%): 95% and 96%
  Population Pyknosed Nuclei (%): 8% and 6%
  Population Tubulin-Different-Phenotype (%): 16% and 11%
  Total Cell Count: 631 and 724
